The target in test [1] is PKCα (Homo sapiens, UniProt P17252). In words: In vitro PKC inhibition assay. In kind it is biochemical. Particulars: read-out: IC50 PKCα; purified human recombinant PKCα, 15 min, room temperature. Put shortly:
(§1)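 Purified human recombinant PKC isoforms incubated at room temperature with ATP and isoform-specific substrates (25 to 400 nM) plus increasing concentrations of test compound (C8–C18 alkyl benzyl quaternary ammonium class). TR-FRET detection (LANCE or HTRF). Percent inhibition of control activity; IC50 and Hill coefficient from nonlinear Hill-equation fits of mean replicate values.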

Test [2] concerns the target PKCβ1 (Homo sapiens, UniProt P05771). In words: In vitro PKC inhibition assay. In kind it is biochemical. Particulars: read-out: IC50 PKCβ1; purified human recombinant PKCβ1, 30 min, room temperature. Put shortly: as §1
Test [3] deals with PKCβ2 (Homo sapiens, UniProt P05771). In words: In vitro PKC inhibition assay. Particulars: read-out: IC50 PKCβ2; purified human recombinant PKCβ2, 15 min, room temperature. In kind it is biochemical. Put shortly: as §1
Test [4] addresses PKCδ (Homo sapiens, UniProt Q05655). The test can be described thus: In vitro PKC inhibition assay. In kind it is biochemical. The conditions noted are these: read-out: IC50 PKCδ; purified human recombinant PKCδ, 30 min, room temperature. Put shortly:
as §1

Test [5] relates to PBMCs (LPS). In words: Marker secretion inhibition in LPS-stimulated PBMCs. In kind it is cell-based. Particulars: Homo sapiens, PBMC. Put shortly: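 PBMCs were Ficoll-isolated from one donor's blood and cultured in RPMI 1640 with 10% heat-inactivated FBS, 2 mM glutamine and pen/strep at 37 °C, 5% CO2. Test compound was given in a 30-min preincubation, then in fresh medium with LPS for 24 h. IL-6, IL-8 and IL-12 in supernatant were measured by flow-cytometric bead array. Results are % inhibition versus stimulated cells, mean ± SEM of triplicates.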

The structures appear in SMILES notation. Read-outs that look alike come from different tables or passages of the source.

Chain of PKCδ (Q05655 whole entry): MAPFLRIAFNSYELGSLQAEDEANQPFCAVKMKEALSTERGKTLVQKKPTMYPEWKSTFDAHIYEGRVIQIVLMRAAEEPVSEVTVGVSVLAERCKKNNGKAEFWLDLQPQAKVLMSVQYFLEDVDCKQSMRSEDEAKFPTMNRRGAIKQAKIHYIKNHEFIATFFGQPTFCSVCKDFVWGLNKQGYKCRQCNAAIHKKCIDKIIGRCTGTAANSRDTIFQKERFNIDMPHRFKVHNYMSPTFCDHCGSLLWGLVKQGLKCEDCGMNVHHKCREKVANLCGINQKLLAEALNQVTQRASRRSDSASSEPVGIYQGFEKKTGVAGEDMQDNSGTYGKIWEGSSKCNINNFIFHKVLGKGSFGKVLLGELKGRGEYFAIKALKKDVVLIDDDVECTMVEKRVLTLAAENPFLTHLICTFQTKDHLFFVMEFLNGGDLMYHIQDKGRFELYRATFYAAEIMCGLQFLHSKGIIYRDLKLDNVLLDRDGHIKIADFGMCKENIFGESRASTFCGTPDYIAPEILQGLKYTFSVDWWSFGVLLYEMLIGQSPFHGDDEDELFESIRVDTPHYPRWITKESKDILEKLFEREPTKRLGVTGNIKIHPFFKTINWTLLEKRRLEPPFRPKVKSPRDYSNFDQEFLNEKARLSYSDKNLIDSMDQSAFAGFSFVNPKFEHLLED
Chain of PKCβ2 (P05771 1-673 isoform P05771-2): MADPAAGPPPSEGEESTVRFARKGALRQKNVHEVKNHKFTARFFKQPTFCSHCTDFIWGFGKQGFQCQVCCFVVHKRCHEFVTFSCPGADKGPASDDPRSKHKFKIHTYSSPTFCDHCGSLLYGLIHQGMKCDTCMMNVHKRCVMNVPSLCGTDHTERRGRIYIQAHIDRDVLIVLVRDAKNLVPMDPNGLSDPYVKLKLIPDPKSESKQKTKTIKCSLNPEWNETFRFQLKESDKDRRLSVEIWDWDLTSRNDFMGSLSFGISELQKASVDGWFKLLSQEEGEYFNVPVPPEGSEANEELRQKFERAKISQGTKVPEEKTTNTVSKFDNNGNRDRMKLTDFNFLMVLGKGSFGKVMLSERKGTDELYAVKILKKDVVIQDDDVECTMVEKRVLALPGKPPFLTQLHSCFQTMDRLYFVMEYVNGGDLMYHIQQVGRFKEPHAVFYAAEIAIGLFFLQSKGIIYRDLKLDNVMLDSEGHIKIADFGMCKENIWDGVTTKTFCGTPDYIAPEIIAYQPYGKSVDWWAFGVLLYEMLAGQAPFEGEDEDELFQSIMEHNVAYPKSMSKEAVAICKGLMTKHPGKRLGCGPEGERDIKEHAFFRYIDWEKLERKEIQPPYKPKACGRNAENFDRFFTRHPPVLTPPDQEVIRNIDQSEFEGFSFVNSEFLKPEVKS
Chain of PKCβ1 (P05771 whole entry): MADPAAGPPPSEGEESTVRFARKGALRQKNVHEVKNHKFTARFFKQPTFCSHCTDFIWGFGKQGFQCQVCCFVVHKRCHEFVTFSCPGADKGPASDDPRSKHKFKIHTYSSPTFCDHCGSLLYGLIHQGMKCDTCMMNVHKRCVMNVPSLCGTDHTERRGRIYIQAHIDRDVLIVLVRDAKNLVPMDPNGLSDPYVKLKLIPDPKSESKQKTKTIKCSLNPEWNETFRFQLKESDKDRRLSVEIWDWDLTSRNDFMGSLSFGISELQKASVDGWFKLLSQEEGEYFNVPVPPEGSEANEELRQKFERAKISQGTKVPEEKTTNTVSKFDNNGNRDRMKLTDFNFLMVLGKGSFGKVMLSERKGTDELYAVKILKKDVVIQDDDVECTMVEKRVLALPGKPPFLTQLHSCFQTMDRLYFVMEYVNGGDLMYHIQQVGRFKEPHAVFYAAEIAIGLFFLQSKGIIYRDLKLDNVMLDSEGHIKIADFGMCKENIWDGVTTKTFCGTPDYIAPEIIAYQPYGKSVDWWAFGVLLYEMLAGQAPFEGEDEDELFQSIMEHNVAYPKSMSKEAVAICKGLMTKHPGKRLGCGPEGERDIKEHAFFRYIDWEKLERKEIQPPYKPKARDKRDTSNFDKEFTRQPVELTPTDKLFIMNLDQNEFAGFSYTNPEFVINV

For orientation: IC50 means the concentration that gives 50% inhibition. Turning to `CCCCCCCC[N+](C)(C)Cc1ccccc1` [C8], the results for the IC50 in test [1], in test [2] and in test [3] were > 141 µM, > 101 µM and > 101 µM, respectively.

As to `CCCCCCCCCC[N+](C)(C)Cc1ccccc1` [C10], the IC50 in test [1] was > 128 µM; in test [2] it was > 101 µM; in test [3] it was > 101 µM; in test [4] it was > 128 µM.

On to `CCCCCCCCCCCC[N+](C)(C)Cc1ccccc1` [C12], for which the IC50 was 22.6 µM in test [1], 58.8 µM in test [2], 58.8 µM in test [3] and > 118 µM in test [4].

`CCCCCCCCCCCCCC[N+](C)(C)Cc1ccccc1` [C14]: the IC50 was 5.4 µM in test [1], 10.1 µM in test [2], 14.1 µM in test [3] and > 109 µM in test [4].

Take `CCCCCCCCCCCCCCCC[N+](C)(C)Cc1ccccc1` [C16 (CKC), cetalkonium chloride]: the IC50 in test [2] and in test [3] was > 101 µM in each case.

With `CCCCCCCCCCCCCCCCCC[N+](C)(C)Cc1ccccc1` [C18], the 50% inhibitory concentration (IC50) in test [1] amounted to 11.7 µM; in test [2], 74.6 µM; in test [3], 39.3 µM.

For orientation: inhibition means the relative decrease from the control value, in per cent. Take `C[C@@H]1C[C@H]2[C@@H]3CCC4=CC(=O)C=C[C@]4(C)[C@@]3(F)[C@@H](O)C[C@]2(C)[C@@]1(O)C(=O)CO` [DXM, dexamethasone]: the inhibition at 0.1 µM in test [5] (read-out: % of marker secretion inhibition, IL6) worked out at 72 ± 1%; in test [5] (read-out: % of marker secretion inhibition, IL8), 68 ± 2%; in test [5] (read-out: % of marker secretion inhibition, IL12), 97 ± 1%; in test [5] (read-out: % of marker secretion inhibition, TNFα), 85 ± 1%.

The values are drawn from article PMC6054836 (Molecular Vision, 2018).
